Screening results: PubChem, Johns Hopkins Ion Channel Center
TRPC4 act – opens the mouse TRPC4 cation channel. Q9QUQ5. HEK293 TRPC4beta/mu-opioid, Fluo4 calcium fluorescence; active compounds read high. B-score at 10 µM. 310,000 compounds, 0.49% hits;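 active means B-score above 5 SD of library B-scores, and initial fluorescence ratio not above library mean plus 5 SD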;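 further: positive B-score marks a calcium rise read as TRPC4 activation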
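Incubation: 45 min room-temperature Fluo4 loading, 110 s read / System: HEK293 cells stably co-expressing mouse TRPC4beta and mu-opioid receptor / Signal: Fluo4 fluorescence, kinetic / Control set: buffer (low) and maximal DAMGO (high) / Measure: integrated baseline-normalised fluorescence ratio, converted to per-well B score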
TRPC4 block – TRPC4 (mouse) channel inhibition. Q9QUQ5. B-score at 10 µM. HEK293 TRPC4beta/mu-opioid, DAMGO-evoked Fluo4 calcium flux; active compounds read low. 300,000 compounds, 0.39% hits;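 active means B-score over 3 SD under the library average, no early fluorescence shift, positive overall ratio signal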
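test system = HEK293 cells with stable TRPC4beta plus mu-opioid receptor expression | detection = Fluo4 Ca2+ flux fluorescence | read-out = integrated fluorescence ratio relative to baseline, converted to per-well B score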
TRPC4 PAM – TRPC4 (mouse) allosteric potentiation | Q9QUQ5 | HEK293 TRPC4beta/mu-opioid, DAMGO EC20, Fluo-4 Ca2+ flux; active compounds read high | B-score at 10 µM | 310,000 compounds, 0.42% hits | AID 2227;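 active means B-score of calcium response area above 5 SD of library B-scores, with initial fluorescence ratio within 5 SD of library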;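 further: B-score of integrated fluorescence ratio over time as area under calcium response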
Kir21 inh – Kir2.1 (mouse) channel inhibition. P35561. HEK293-Kir2.1, FluxOR thallium flux fluorescence; active compounds read low. B-score at 10 µM. 310,000 compounds, 0.85% hits. AID 1672;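 active means fluorescence ratio B-score at or below minus 3 SD of library scores, with starting-brightness B-score within 2 SD, cut at about -4.2 in these data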;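 further: channel flux triggered by added potassium and thallium sulfate stimulus; B-score of peak minus minimum fluorescence over baseline after thallium stimulus; more negative B-score means stronger Kir2.1 block with less thallium influx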
TRPC6 inhibitor – blocks the mouse TRPC6 cation channel; B-score at 10 µM; HEK293-TRPC6, membrane potential dye, ACh-evoked depolarization; active compounds read low; Q61143; 310,000 compounds, 1.1% hits;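 active means B-score under library mean minus 3 SD, initial fluorescence not abnormally high, positive integrated signal ratio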;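 further: B-score derived from integrated fluorescence ratio over the kinetic read; more negative B-score means stronger inhibition of depolarization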
Target sequence (Q61143 whole entry, looked up): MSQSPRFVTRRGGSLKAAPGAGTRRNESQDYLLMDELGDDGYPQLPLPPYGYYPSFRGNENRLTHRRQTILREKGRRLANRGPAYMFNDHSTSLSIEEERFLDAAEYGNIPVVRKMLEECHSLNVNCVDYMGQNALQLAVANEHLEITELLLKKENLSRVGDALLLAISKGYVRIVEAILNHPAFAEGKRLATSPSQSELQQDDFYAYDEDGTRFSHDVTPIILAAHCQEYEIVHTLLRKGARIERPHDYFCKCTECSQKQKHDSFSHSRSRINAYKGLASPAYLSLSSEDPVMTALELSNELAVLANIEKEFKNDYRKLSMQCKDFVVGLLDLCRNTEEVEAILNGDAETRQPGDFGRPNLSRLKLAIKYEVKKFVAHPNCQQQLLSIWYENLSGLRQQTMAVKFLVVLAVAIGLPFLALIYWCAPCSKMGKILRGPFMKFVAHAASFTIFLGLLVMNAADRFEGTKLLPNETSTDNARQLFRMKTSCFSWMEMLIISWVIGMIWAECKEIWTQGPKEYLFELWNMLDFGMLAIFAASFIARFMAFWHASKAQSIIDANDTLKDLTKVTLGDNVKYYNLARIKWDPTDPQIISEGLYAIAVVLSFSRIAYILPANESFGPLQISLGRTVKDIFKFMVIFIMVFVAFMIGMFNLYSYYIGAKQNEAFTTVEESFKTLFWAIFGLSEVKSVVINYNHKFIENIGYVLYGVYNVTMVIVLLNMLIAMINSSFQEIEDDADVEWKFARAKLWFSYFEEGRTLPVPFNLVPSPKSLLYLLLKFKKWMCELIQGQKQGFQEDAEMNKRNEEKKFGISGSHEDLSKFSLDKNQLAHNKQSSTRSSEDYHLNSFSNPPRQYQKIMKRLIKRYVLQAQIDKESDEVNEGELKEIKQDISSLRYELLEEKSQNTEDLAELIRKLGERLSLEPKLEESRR
TRPC6 act – activates the mouse TRPC6 cation channel; Q61143; HEK293-TRPC6 membrane potential dye fluorescence; active compounds read high; B-score at 10 µM; 310,000 compounds, 0.13% hits; AID 2550;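 active means B-score of the integrated fluorescence ratio above library mean plus 3 SD, and starting fluorescence ratio within library mean plus 5 SD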;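 further: higher score means more depolarization so channel activation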
TRPC4 sel inh 2 – second check of whether TRPC6 inhibitors also affect mouse TRPC4 | shares compounds with TRPC6 inhibitor | HEK293 TRPC4/MOR, membrane potential dye fluorescence; channel activated by saturating DAMGO dose | inhibition, % at 10 µM | 920 compounds, 42% hits;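 active means compounds whose fluorescence signal differed from control wells by over 3 SD, either direction, in both duplicate plates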
TRPC4 spec – tests whether TRPC6 inhibitors also affect mouse TRPC4; shares compounds with TRPC6 inhibitor; HEK293 TRPC4/mu-opioid, membrane potential fluorescence; activity change, negative = inhibition, % at 10 µM; 920 compounds, 61% hits;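 active means rise or fall in signal beyond 3 SD of buffer-only wells in both replicate plates, either sign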;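 further: integrated kinetic ratio of fluorescence range over baseline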
HEK293 MPD ctr 2-1 – second check of TRPC6 inhibitor effects in parental HEK293 cells | shares compounds with TRPC6 inhibitor | parental HEK293 membrane potential dye fluorescence; maximal acetylcholine challenge after compound addition | signal change vs control, % at 10 µM | 920 compounds, 31% hits | AID 2779;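 active means membrane potential signal moving either way by over 3 SD of the maximum-effect control, in both duplicate plates, meaning non-specific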
HEK293 MPD ctr-1 – counter-screen for TRPC6 inhibitors: effect in parental HEK293 cells. shares compounds with TRPC6 inhibitor. parental HEK293 membrane potential dye fluorescence. membrane potential signal change, % at 10 µM. 920 compounds, 60% hits. AID 2780;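 active means membrane potential signal shifting up or down by more than 3 SD of buffer-only wells, on both duplicate plates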
HEK293 MPD ctr-2 – checks TRPC6 modulator effects in parental HEK293 cells; shares compounds with TRPC6 inhibitor; membrane potential dye fluorescence; membrane potential signal change, % at 10 µM; 2,400 compounds, 51% hits; AID 488924;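 active means membrane potential signal moves up or down beyond 5 SD from buffer-only wells, on both duplicate plates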
HEK293 MPD ctr 2-2 – second check of TRPC6 modulator effects in parental HEK293 cells. shares compounds with TRPC6 inhibitor. membrane potential dye fluorescence; after compound, maximal acetylcholine stimulation. inhibition, % at 10 µM. 2,400 compounds, 14% hits;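 active means membrane potential signal drops by more than 5 SD from the mean control signal, in both duplicate plates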;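 further: plate controls were acetylcholine ECmax control wells for no effect and buffer only wells for full effect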
TRPC4 ctr mod – tests whether TRPC6 modulators also affect mouse TRPC4. shares compounds with TRPC6 inhibitor. HEK293 TRPC4/mu-opioid, membrane potential fluorescence. percent change from control (negative = decrease, positive = increase), % at 10 µM. 2,400 compounds, 69% hits. AID 488927;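 active means membrane potential signal moved up or down beyond 5 SD of buffer control wells, in both duplicate plates, actives on both sides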;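 further: plate controls were assay buffer wells for no effect and DAMGO maximal-effect wells for full effect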
TRPC4/MOR inh 2 – mouse TRPC4 off-target activity of TRPC6 modulators, second screen; shares compounds with TRPC6 inhibitor; HEK293 TRPC4/mu-opioid, membrane potential dye fluorescence; stimulated with maximal-effect DAMGO; inhibition, % at 10 µM; 2,400 compounds, 55% hits; AID 488928;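 active means drop in membrane potential signal beyond 5 SD of the control wells in both duplicate plates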;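 further: TRPC4 counter screen for TRPC6 hits run under conditions tuned for TRPC6 not TRPC4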
TRPC6 block conf – confirmation of mouse TRPC6 inhibitors. shares compounds with TRPC6 inhibitor. 3,300 compounds, 43% hits. inhibition, % at 10 µM. HEK293-TRPC6, membrane potential dye, ACh-evoked depolarization;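 active means fluorescence ratio falls more than 5 SD below the full-stimulation control mean, in both duplicate runs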;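 further: integrated fluorescence ratio of peak minus minimum over baseline after agonist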
TRPC6 act conf – mouse TRPC6 activator confirmation; shares compounds with TRPC6 inhibitor; HEK293-TRPC6 membrane potential dye fluorescence, FDSS; activation, % at 10 µM; 2,800 compounds, 11% hits; AID 488961;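 active means ratio signal rise beyond 5 SD above unstimulated control wells' mean, seen in both duplicate runs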;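 further: plate controls were buffer EC0 wells for no effect and acetylcholine ECmax response for full effect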
The depositor's hits bear a star. Shown are actives, neighbours in structure and some others; about 2.9% of the full set was active somewhere.

CC(=O)N1CCOc2ccc(S(=O)(=O)NCc3ccccc3Cl)cc21 was read as TRPC4 act inactive, TRPC4 block inactive, TRPC4 PAM inactive, Kir21 inh -2.6, TRPC6 inhibitor inactive and TRPC6 act inactive.
Screening CCCc1cc(NCCCN(C)C)n2c(nc3ccccc32)c1C#N returned TRPC4 act inactive, TRPC4 block inactive, TRPC4 PAM inactive, Kir21 inh 0.34, TRPC6 inhibitor -6.8*, TRPC6 act inactive, TRPC4 sel inh 2 62%*, TRPC4 spec -36%*, HEK293 MPD ctr 2-1 42%*, HEK293 MPD ctr-1 -454%*, TRPC6 block conf 63%* and TRPC6 act conf inactive.
`CCNc1nc(SCCOc2ccc(Cl)cc2Cl)nc(N(C)C)n1` gave TRPC4 act inactive, TRPC4 block inactive, TRPC4 PAM inactive, Kir21 inh -0.63, TRPC6 inhibitor inactive and TRPC6 act inactive.
`O=C(CCN1CCN(C/C=C/c2ccccc2)CC1)Nc1ccc(Cl)cc1` gave TRPC4 act inactive, TRPC4 block inactive, TRPC4 PAM inactive, Kir21 inh -1.3, TRPC6 inhibitor inactive and TRPC6 act inactive.
For CC(C)Cc1nnc(NC(=O)C2CSC3(C)CCC(=O)N23)s1 (stereo not drawn) the results were TRPC4 act inactive, TRPC4 block inactive, TRPC4 PAM inactive, Kir21 inh -0.35, TRPC6 inhibitor inactive and TRPC6 act inactive.
For CCc1occc(=O)c1Oc1cc(NN2CCCCC2)c([N+](=O)[O-])cc1[N+](=O)[O-] the results were TRPC4 act inactive, TRPC4 block inactive, TRPC4 PAM inactive, Kir21 inh -1.1, TRPC6 inhibitor -7.4*, TRPC6 act inactive, TRPC4 sel inh 2 inactive, TRPC4 spec inactive, HEK293 MPD ctr 2-1 inactive, HEK293 MPD ctr-1 inactive, TRPC6 block conf inactive and TRPC6 act conf inactive.
Screening Cc1ccc(C)c(N(CC(=O)N/N=C/c2ccc(-c3ccc([N+](=O)[O-])cc3)o2)S(=O)(=O)c2ccccc2)c1 returned TRPC4 act inactive, TRPC4 block inactive, TRPC4 PAM inactive, Kir21 inh -0.02, TRPC6 inhibitor inactive and TRPC6 act inactive.
Screening Cc1c(N(C)C)nc2ccccc2c1N returned TRPC4 act inactive, TRPC4 block inactive, TRPC4 PAM inactive, Kir21 inh 0.13, TRPC6 inhibitor -10*, TRPC6 act inactive, TRPC4 sel inh 2 44%*, TRPC4 spec -18%*, HEK293 MPD ctr 2-1 inactive, HEK293 MPD ctr-1 -312%*, TRPC6 block conf inactive and TRPC6 act conf inactive.
`O=C(CCn1c(=O)[nH]c2ccsc2c1=O)N1CCN(c2cccc(Cl)c2)CC1` gave TRPC4 act inactive, TRPC4 block inactive, TRPC4 PAM inactive, Kir21 inh -0.61, TRPC6 inhibitor -13*, TRPC6 act 15*, HEK293 MPD ctr-2 inactive, HEK293 MPD ctr 2-2 inactive, TRPC4 ctr mod inactive, TRPC4/MOR inh 2 inactive, TRPC6 block conf 56%* and TRPC6 act conf 94%*.
`CCc1nnc(SC(C)C(=O)Nc2nccs2)n1C` (stereo not drawn) gave TRPC4 act inactive, TRPC4 block inactive, TRPC4 PAM inactive, Kir21 inh -0.42, TRPC6 inhibitor inactive and TRPC6 act inactive.
Screening CN(C)c1ccc(/C=C(/C(=O)c2ccc(Cl)cc2Cl)n2cncn2)cc1 returned TRPC4 act 52*, TRPC4 block inactive, TRPC4 PAM inactive, Kir21 inh -1.9, TRPC6 inhibitor -6.4*, TRPC6 act 49*, HEK293 MPD ctr-2 active, HEK293 MPD ctr 2-2 active, TRPC4 ctr mod 266%*, TRPC4/MOR inh 2 inactive, TRPC6 block conf inactive and TRPC6 act conf 487%*.
Screening COC(=O)c1ccc(CN2CCN(C3CCCC3)C(CCO)C2)cc1 (stereo not drawn) returned TRPC4 act inactive, TRPC4 block inactive, TRPC4 PAM inactive, Kir21 inh -0.02, TRPC6 inhibitor -9.5*, TRPC6 act inactive, TRPC4 sel inh 2 inactive, TRPC4 spec 2.2%*, HEK293 MPD ctr 2-1 6.0%*, HEK293 MPD ctr-1 4.6%* and TRPC6 block conf 63%*.
`CCN(CCCNc1ncnc2nc[nH]c12)c1cccc(C)c1` gave TRPC4 act inactive, TRPC4 block inactive, TRPC4 PAM inactive, Kir21 inh 0.02, TRPC6 inhibitor -6.3*, TRPC6 act inactive, HEK293 MPD ctr-2 inactive, HEK293 MPD ctr 2-2 inactive, TRPC4 ctr mod inactive, TRPC4/MOR inh 2 inactive, TRPC6 block conf inactive and TRPC6 act conf inactive.
C[n+]1cccc(/C=N/Nc2nc(Cl)c(C#N)c(Cl)c2Cl)c1 was read as TRPC4 act inactive, TRPC4 block inactive, TRPC4 PAM inactive, Kir21 inh 0.21, TRPC6 inhibitor -6.2*, TRPC6 act inactive, HEK293 MPD ctr-2 inactive, HEK293 MPD ctr 2-2 80%*, TRPC4 ctr mod -14%*, TRPC4/MOR inh 2 inactive, TRPC6 block conf inactive and TRPC6 act conf inactive.
